ChEMBL document CHEMBL4266027, “Cyanobufalins: Cardioactive Toxins from Cyanobacterial Blooms” (J Nat Prod, 2018)

Tests used:
MDA-MB-468 = assay: Cytotoxicity against human MDA-MB-468 cells assessed as decrease in cell viability after 72 hrs by MTS assay; format: functional, cell-based; settings: MDA-MB-468, 72 h
Outline: (§1)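 Cell proliferation assay using the MTS reagent. Compounds were tested as a dilution series, and EC50 values were derived from the concentration–response data.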

BXPC-3 = assay: Cytotoxicity against human BxPC3 cells assessed as decrease in cell viability after 72 hrs by MTS assay; format: functional, cell-based; settings: BXPC-3, 72 h; outline: as §1
THP-1 = assay: Cytotoxicity against human THP1 cells assessed as decrease in cell viability after 72 hrs by MTS assay; format: functional, cell-based; settings: THP-1, 72 h; outline: as §1
SK-OV-3 = assay: Cytotoxicity against human SKOV3 cells assessed as decrease in cell viability after 72 hrs by MTS assay; format: functional, cell-based; settings: SK-OV-3, 72 h; outline: as §1
NCI-N87 = assay: Cytotoxicity against human NCI-N87 cells assessed as decrease in cell viability after 72 hrs by MTS assay; format: functional, cell-based; settings: NCI-N87, 72 h; outline: as §1
Cardiac muscle cell [1] = assay: Toxicity in human inducible pluripotent stem cell derived cardiomyocytes assessed as change in beating amplitude at 0.32 nM after 8 mins; format: cell-based; settings: 0.00032 µM
Outline: (§2)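 Human iPSC-derived cardiomyocytes (Cor.4U) were grown to stable beating cultures and monitored by impedance in real time with 20 s recordings. Compounds were given as a dilution series from 0.32 nM to 5 μM, dosed twice 24 h apart, with monitoring over 48 h. Beating amplitude was taken from each negative peak to the following positive peak and reported as % change.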

MRC5 = assay: Cytotoxicity against human MRC5 cells assessed as decrease in cell viability after 72 hrs by MTS assay; format: cell-based; settings: MRC5, 72 h; outline: as §1
Cardiac muscle cell [2] = assay: Toxicity in human inducible pluripotent stem cell derived cardiomyocytes assessed as change in beating amplitude at 8 nM after 66 mins; format: cell-based; settings: 1.1 h, 0.008 µM
Outline: (§3)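 Cor.4U hiPSC-derived cardiomyocytes grown to stable beating cultures, then monitored by impedance in RTCA Cardio plates with 20 s recordings. Compounds tested as a dilution series from 0.32 nM to 5 μM, dosed twice 24 h apart, followed over 48 h. Beating amplitude is taken from each negative peak to the next positive peak and reported as percent change.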

Cardiac muscle cell [3] = assay: Toxicity in human inducible pluripotent stem cell derived cardiomyocytes assessed as change in beating amplitude at 0.32 nM after 36 hrs; format: cell-based; settings: 0.00032 µM; outline: as §2
[4] = Cytotoxicity against human LOX cells assessed as decrease in cell viability after 72 hrs by MTS assay; format: functional, cell-based; outline: as §1
DU-145 = assay: Cytotoxicity against human DU145 cells assessed as decrease in cell viability after 72 hrs by MTS assay; format: functional, cell-based; settings: DU-145, 72 h; outline: as §1
MES-SA = assay: Cytotoxicity against human MESSA cells assessed as decrease in cell viability after 72 hrs by MTS assay; format: functional, cell-based; outline: as §1
Cardiac muscle cell [5] = assay: Toxicity in human inducible pluripotent stem cell derived cardiomyocytes assessed as change in beating amplitude at 0.32 nM after 12 hrs; format: cell-based; settings: 0.00032 µM; outline: as §2
HUVEC = assay: Cytotoxicity against human HUVEC cells assessed as decrease in cell viability after 72 hrs by MTS assay; format: cell-based; outline: as §1
Cardiac muscle cell [6] = assay: Toxicity in human inducible pluripotent stem cell derived cardiomyocytes assessed as change in beating amplitude at 1.6 nM after 24 hrs; format: cell-based; settings: 0.0016 µM; outline: as §2
MES-SA/Dx5 = assay: Cytotoxicity against human MES-SA/Dx5 cells assessed as decrease in cell viability after 72 hrs by MTS assay; format: functional, cell-based; settings: MES-SA/Dx5, 72 h; outline: as §1
MCF7 = assay: Cytotoxicity against human MCF7 cells assessed as decrease in cell viability after 72 hrs by MTS assay; format: functional, cell-based; settings: MCF7, 72 h; outline: as §1
HepG2 = assay: Cytotoxicity against human HepG2 cells assessed as decrease in cell viability after 72 hrs by MTS assay; format: functional, cell-based; settings: HepG2, 72 h; outline: as §1
Cardiac muscle cell [7] = assay: Toxicity in human inducible pluripotent stem cell derived cardiomyocytes assessed as change in beating amplitude at 1.6 nM after 66 mins; format: cell-based; settings: 1.1 h, 0.0016 µM; outline: as §2
U-87 MG = assay: Cytotoxicity against human U87MG cells assessed as decrease in cell viability after 72 hrs by MTS assay; format: functional, cell-based, U-87MG ATCC; outline: as §1
HCT-116 = assay: Cytotoxicity against human HCT116 cells assessed as decrease in cell viability after 72 hrs by MTS assay; format: functional, cell-based; settings: HCT-116, 72 h; outline: as §1
HT-1080 = assay: Cytotoxicity against human HT1080 cells assessed as decrease in cell viability after 72 hrs by MTS assay; format: functional, cell-based; settings: HT-1080, 72 h; outline: as §1
Cardiac muscle cell [8] = assay: Toxicity in human inducible pluripotent stem cell derived cardiomyocytes assessed as change in beating amplitude at 8 nM after 33 mins; format: cell-based; settings: 0.55 h, 0.008 µM; outline: as §2
Daudi = assay: Cytotoxicity against human Daudi cells assessed as decrease in cell viability after 72 hrs by MTS assay; format: functional, cell-based; outline: as §1
Cardiac muscle cell [9] = assay: Toxicity in human inducible pluripotent stem cell derived cardiomyocytes assessed as change in beating amplitude at 40 nM after 66 mins; format: cell-based; settings: 1.1 h, 0.04 µM; outline: as §2
Cardiac muscle cell [10] = assay: Toxicity in human inducible pluripotent stem cell derived cardiomyocytes assessed as change in beating amplitude at 0.32 nM after 66 mins; format: cell-based; settings: 1.1 h, 0.00032 µM; outline: as §2
PANC-1 = assay: Cytotoxicity against human PANC1 cells assessed as decrease in cell viability after 72 hrs by MTS assay; format: functional, cell-based; settings: PANC-1, 72 h; outline: as §1
Cardiac muscle cell [11] = assay: Toxicity in human inducible pluripotent stem cell derived cardiomyocytes assessed as increase in beating amplitude at >= 40 nM up to 48 hrs; format: cell-based; outline: as §3
Cardiac muscle cell [12] = assay: Toxicity in human inducible pluripotent stem cell derived cardiomyocytes assessed as increase in beating amplitude at 8 nM up to 48 hrs; format: cell-based; settings: 0.008 µM; outline: as §3
Cardiac muscle cell [13] = assay: Toxicity in human inducible pluripotent stem cell derived cardiomyocytes assessed as change in beating amplitude at 1.6 nM after 12 hrs; format: cell-based; settings: 0.0016 µM; outline: as §2
Cardiac muscle cell [14] = assay: Toxicity in human inducible pluripotent stem cell derived cardiomyocytes assessed as change in beating amplitude at 0.32 nM after 4 hrs; format: cell-based; settings: 0.00032 µM; outline: as §2
Cardiac muscle cell [15] = assay: Toxicity in human inducible pluripotent stem cell derived cardiomyocytes assessed as change in beating amplitude at 8 nM after 24 hrs; format: cell-based; settings: 0.008 µM; outline: as §2
Cardiac muscle cell [16] = assay: Toxicity in human inducible pluripotent stem cell derived cardiomyocytes assessed as change in beating amplitude at 1.6 nM after 33 mins; format: cell-based; settings: 0.55 h, 0.0016 µM; outline: as §2
786-0 = assay: Cytotoxicity against human 786-O cells assessed as decrease in cell viability after 72 hrs by MTS assay; format: functional, cell-based; settings: 786-0, 72 h; outline: as §1
A549 = assay: Cytotoxicity against human A549 cells assessed as decrease in cell viability after 72 hrs by MTS assay; format: functional, cell-based; settings: A549, 72 h; outline: as §1
NCI-H1975 = assay: Cytotoxicity against human NCI-H1975 cells assessed as decrease in cell viability after 72 hrs by MTS assay; format: functional, cell-based; settings: NCI-H1975, 72 h; outline: as §1
LoVo = assay: Cytotoxicity against human LoVo cells assessed as decrease in cell viability after 72 hrs by MTS assay; format: functional, cell-based; outline: as §1
MV4-11 = assay: Cytotoxicity against human MV411 cells assessed as decrease in cell viability after 72 hrs by MTS assay; format: functional, cell-based; settings: MV4-11, 72 h; outline: as §1
Cardiac muscle cell [17] = assay: Toxicity in human inducible pluripotent stem cell derived cardiomyocytes assessed as change in beating amplitude at 40 nM after 33 mins; format: cell-based; settings: 0.55 h, 0.04 µM; outline: as §2
HeLa = assay: Cytotoxicity against human HeLa cells assessed as decrease in cell viability after 72 hrs by MTS assay; format: functional, cell-based; outline: as §1
H22 = assay: Cytotoxicity against mouse H22 cells assessed as decrease in cell viability after 72 hrs by MTS assay; format: functional, cell-based; settings: H22, 72 h; outline: as §1
Cardiac muscle cell [18] = assay: Toxicity in human inducible pluripotent stem cell derived cardiomyocytes assessed as change in beating amplitude at 40 nM after 8 mins; format: cell-based; settings: 0.04 µM; outline: as §2
CCRF S-180 = assay: Cytotoxicity against mouse S180 cells assessed as decrease in cell viability after 72 hrs by MTS assay; format: functional, cell-based; settings: CCRF S-180, 72 h; outline: as §1
Cardiac muscle cell [19] = assay: Toxicity in human inducible pluripotent stem cell derived cardiomyocytes assessed as change in beating amplitude at 8 nM after 4 hrs; format: cell-based; settings: 0.008 µM; outline: as §3
Cardiac muscle cell [20] = assay: Toxicity in human inducible pluripotent stem cell derived cardiomyocytes assessed as change in beating amplitude at 1.6 nM after 36 hrs; format: cell-based; settings: 0.0016 µM; outline: as §2
Cardiac muscle cell [21] = assay: Toxicity in human inducible pluripotent stem cell derived cardiomyocytes assessed as change in beating amplitude at 0.32 nM after 33 mins; format: cell-based; settings: 0.55 h, 0.00032 µM; outline: as §2
Cardiac muscle cell [22] = assay: Toxicity in human inducible pluripotent stem cell derived cardiomyocytes assessed as change in beating amplitude at 1.6 nM after 4 hrs; format: cell-based; settings: 0.0016 µM; outline: as §2
BT-474 = assay: Cytotoxicity against human BT474 cells assessed as decrease in cell viability after 72 hrs by MTS assay; format: functional, cell-based; settings: BT-474, 72 h; outline: as §1
Cardiac muscle cell [23] = assay: Toxicity in human inducible pluripotent stem cell derived cardiomyocytes assessed as change in beating amplitude at 8 nM after 12 hrs; format: cell-based; settings: 0.008 µM; outline: as §2
Cardiac muscle cell [24] = assay: Toxicity in human inducible pluripotent stem cell derived cardiomyocytes assessed as change in beating amplitude at 1.6 nM after 48 hrs; format: cell-based; settings: 0.0016 µM; outline: as §2
Cardiac muscle cell [25] = assay: Toxicity in human inducible pluripotent stem cell derived cardiomyocytes assessed as change in beating amplitude at 0.32 nM after 48 hrs; format: cell-based; settings: 0.00032 µM; outline: as §2
Cardiac muscle cell [26] = assay: Toxicity in human inducible pluripotent stem cell derived cardiomyocytes assessed as change in beating amplitude at 8 nM after 8 mins; format: cell-based; settings: 0.008 µM; outline: as §3
Cardiac muscle cell [27] = assay: Toxicity in human inducible pluripotent stem cell derived cardiomyocytes assessed as change in beating amplitude at 0.32 nM after 24 hrs; format: cell-based; settings: 0.00032 µM; outline: as §2
Cardiac muscle cell [28] = assay: Toxicity in human inducible pluripotent stem cell derived cardiomyocytes assessed as change in beating amplitude at 1.6 nM after 8 mins; format: cell-based; settings: 0.0016 µM; outline: as §2

CC1(C)[C@@H](OC(N)=O)C=C[C@]2(C=O)[C@H]3CC[C@]4(C)[C@@H](c5ccc(=O)oc5)[C@@H](Cl)C[C@]4(O)C3=CC[C@@H]12
EC50 (MDA-MB-468): 7 nM | EC50 (BXPC-3): 5.7 nM | EC50 (THP-1): 4.3 nM | EC50 (SK-OV-3): 6 nM | EC50 (NCI-N87): 5.8 nM | Activity (Cardiac muscle cell [1]): -2.7% | EC50 (MRC5): 2.4 nM | Activity (Cardiac muscle cell [2]): 14% | Activity (Cardiac muscle cell [3]): 57% | EC50 [4]: 3.7 nM | EC50 (DU-145): 5.2 nM | EC50 (MES-SA): 6.8 nM | Activity (Cardiac muscle cell [5]): 23% | EC50 (HUVEC): 9.7 nM | Activity (Cardiac muscle cell [6]): 2.8% | EC50 (MES-SA/Dx5): 5.8 nM | EC50 (MCF7): 15 nM | EC50 (HepG2): 5.8 nM | Activity (Cardiac muscle cell [7]): 2.6% | EC50 (U-87 MG): 5.7 nM | EC50 (HCT-116): 6 nM | EC50 (HT-1080): 5.4 nM | Activity (Cardiac muscle cell [8]): 7.5% | EC50 (Daudi): 3.3 nM | Activity (Cardiac muscle cell [9]): -94% | Activity (Cardiac muscle cell [10]): -1.9% | EC50 (PANC-1): 2.1 nM | Activity (Cardiac muscle cell [11]): Toxic | Activity (Cardiac muscle cell [12]): Toxic | Activity (Cardiac muscle cell [13]): 3.3% | Activity (Cardiac muscle cell [14]): 19% | Activity (Cardiac muscle cell [15]): -59% | Activity (Cardiac muscle cell [16]): -2.1% | EC50 (786-0): 2.3 nM | EC50 (A549): 3.7 nM | EC50 (NCI-H1975): 3.1 nM | EC50 (LoVo): 5.6 nM | EC50 (MV4-11): 6.3 nM | Activity (Cardiac muscle cell [17]): 13% | EC50 (HeLa): 4.7 nM | EC50 (H22): 4600 nM | Activity (Cardiac muscle cell [18]): 2.6% | EC50 (CCRF S-180): > 20000 nM | Activity (Cardiac muscle cell [19]): -19% | Activity (Cardiac muscle cell [20]): 11% | Activity (Cardiac muscle cell [21]): 0.7% | Activity (Cardiac muscle cell [22]): 9.7% | EC50 (BT-474): 3.7 nM | Activity (Cardiac muscle cell [23]): -18% | Activity (Cardiac muscle cell [24]): -20% | Activity (Cardiac muscle cell [25]): 30% | Activity (Cardiac muscle cell [26]): 3.9% | Activity (Cardiac muscle cell [27]): 30% | Activity (Cardiac muscle cell [28]): -1.9%
